The values below come from ChEMBL document CHEMBL4196192, “MEPicides: α,β-Unsaturated Fosmidomycin Analogues as DXR Inhibitors against Malaria” (J Med Chem, 2018).

pIC50: −log10 of the molar value. The source made the active and inactive calls. The rule behind the calls is not given here.

The test system of data set [1] is Plasmodium falciparum. Put plainly: Growth inhibition of Plasmodium falciparum 3D7 asynchronous cultures by PicoGreen dye based assay. The class given is functional, organism-based.
The target in data set [2] is T1, 1-deoxy-D-xylulose 5-phosphate reductoisomerase, apicoplastic (Plasmodium falciparum (isolate 3D7)) (UniProt Q8IKG4).
T1 sequence (whole entry): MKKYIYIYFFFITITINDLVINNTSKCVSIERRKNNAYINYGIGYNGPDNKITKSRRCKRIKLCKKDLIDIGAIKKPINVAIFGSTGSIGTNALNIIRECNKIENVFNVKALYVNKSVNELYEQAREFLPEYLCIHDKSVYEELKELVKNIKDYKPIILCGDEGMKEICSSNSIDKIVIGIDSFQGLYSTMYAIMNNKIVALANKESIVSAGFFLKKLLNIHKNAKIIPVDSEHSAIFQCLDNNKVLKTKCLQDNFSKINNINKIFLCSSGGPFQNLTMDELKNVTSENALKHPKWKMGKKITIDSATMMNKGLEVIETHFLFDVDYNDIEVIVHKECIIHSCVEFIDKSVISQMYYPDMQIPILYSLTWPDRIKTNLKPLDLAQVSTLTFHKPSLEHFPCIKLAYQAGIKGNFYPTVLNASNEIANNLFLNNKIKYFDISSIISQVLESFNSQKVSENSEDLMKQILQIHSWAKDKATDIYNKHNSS
Put plainly: Inhibition of Plasmodium falciparum DXR assessed as reduction in NADPH oxidation at 100 uM in presence of DOXP by UV-visible spectrophotometry. The method, boiled down:
(§1)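 Recombinant P. falciparum DXR (0.86 μM) in 100 mM Tris pH 7.8, 25 mM MgCl2, 150 μM NADPH, at 37 °C; inhibitor at a single 100 μM; reaction started with 144 μM DOXP; NADPH oxidation followed at 340 nm by UV-vis spectrophotometry; percent remaining activity; duplicate.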

The test system of data set [3] is Plasmodium falciparum. Put plainly: Growth inhibition of Plasmodium falciparum containing had1 mutation expressing GFP-HAD1 by PicoGreen dye based assay. The class given is functional, organism-based.
Data set [4] deals with Plasmodium falciparum. Put plainly: Growth inhibition of Plasmodium falciparum 3D7 asynchronous cultures at 0.01 to 100 uM incubated for 72 hrs in presence of excess IPP by PicoGreen dye based assay. Type of data set: functional, organism-based.
Data set [5] in a line: Half life in mouse plasma. Type of data set: ADME, cell-free.
Data set [6] concerns Plasmodium falciparum. Nature of the data set: Resistance index, ratio of IC50 for Plasmodium falciparum containing had1 mutation to IC50 for growth inhibition of wild type Plasmodium falciparum 3D7 asynchronous cultures. Type of data set: functional.
Data set [7] is described as follows: Selectivity index, ratio of IC50 for cytotoxicity in human HepG2 cells to IC50 for growth inhibition of Plasmodium falciparum 3D7 asynchronous cultures. The class given is toxicity, cell-based. The following applies: read-out: Ratio IC50.
The next data set concerns HepG2. Nature of the data set: Cytotoxicity in human HepG2 cells. Type of data set: cell-based.
A short description of data set [8]: Half life in mouse liver microsomes. Type of data set: ADME, microsome.
For data set [9], the system named is Plasmodium berghei. Nature of the data set: Antimalarial activity against luciferase-expressing Plasmodium berghei ANKA infected in Swiss Webster mouse assessed as reduction in parasitemia at 20 mg/kg, ip administered daily for 5 days starting from 2 days post infection by luciferase-luciferin based reporter assay. Type of data set: functional, organism-based.

The subject of data set [10] is Plasmodium falciparum. Nature of the data set: Growth inhibition of Plasmodium falciparum. The class given is functional, organism-based.
In data set [11] the target is T2, 1-deoxy-D-xylulose 5-phosphate reductoisomerase, apicoplastic (Plasmodium falciparum (isolate 3D7), UniProt Q8IKG4).
T2 sequence (Q8IKG4 whole entry): T1 sequence (whole entry)
Put plainly: Inhibition of Plasmodium falciparum DXR assessed as reduction in NADPH oxidation in presence of DOXP by UV-visible spectrophotometry. The method, boiled down:
(§2)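 Recombinant P. falciparum DXR (0.86 μM) in 100 mM Tris pH 7.8, 25 mM MgCl2 and 150 μM NADPH at 37 °C. Reaction started with 144 μM DOXP. NADPH oxidation followed at 340 nm by UV–visible spectrophotometry. Compounds were screened first at a single 100 μM concentration as percent remaining activity. Assays were run in duplicate.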

Data set [12] addresses T1, 1-deoxy-D-xylulose 5-phosphate reductoisomerase, apicoplastic (Plasmodium falciparum (isolate 3D7)). Put plainly: Inhibition of Plasmodium falciparum DXR assessed as remaining enzyme activity by measuring NADPH oxidation at 100 uM in presence of DOXP by UV-visible spectrophotometry. The method, boiled down:
as §1

For data set [13], the target named is T2, 1-deoxy-D-xylulose 5-phosphate reductoisomerase, apicoplastic. Put plainly: Inhibition of Plasmodium falciparum DXR. The procedure, abridged:
as §2

For data set [14], the system named is Plasmodium falciparum. Nature of the data set: Growth inhibition of Plasmodium falciparum containing had1 mutation at 0.01 to 100 uM by PicoGreen dye based assay. The class given is functional, organism-based.
In data set [15] the target is T1, 1-deoxy-D-xylulose 5-phosphate reductoisomerase, apicoplastic (Plasmodium falciparum (isolate 3D7)). Nature of the data set: Inhibition of DXR in Plasmodium falciparum 3D7 assessed as reduction in CDP-ME levels at 5 times growth inhibitory IC50 incubated for 10 hrs by LC-MS/MS method.
In data set [16] the test system is Mus musculus. Put plainly: Toxicity in luciferase-expressing Plasmodium berghei ANKA infected Swiss Webster mouse assessed as induction of adverse events at 20 mg/kg, ip administered daily for 5 days starting from 2 days post infection. The class given is organism-based. Particulars: in vivo. The method, boiled down: (§3)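 Female Swiss Webster mice (25–30 g) infected ip with 10^3 luciferase-expressing P. berghei, then given ip doses daily for 5 days from day 2 in 2% methylcellulose/0.5% Tween 80 vehicle, groups of five; mice observed for adverse effects over the dosing period.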

Data set [17] relates to Plasmodium falciparum. Put plainly: Effect on DXR protein level in Plasmodium falciparum 3D7 at 5 times growth inhibitory IC50 incubated for 10 hrs by LC-MS/MS method. The class given is organism-based.
Data set [18] concerns Mus musculus. Nature of the data set: Toxicity in luciferase-expressing Plasmodium berghei ANKA infected Swiss Webster mouse assessed as induction of adverse events at 50 mg/kg, ip administered daily for 5 days starting from 2 days post infection. Type of data set: organism-based. The following applies: in vivo. The method, boiled down:
as §3

Data set [19] relates to Plasmodium berghei. Put plainly: Antimalarial activity against luciferase-expressing Plasmodium berghei ANKA infected in Swiss Webster mouse assessed as reduction in parasitemia by measuring reduction in luciferin signal intensity at 20 mg/kg, ip administered daily for 5 days starting from 2 days post infection by luciferase-luciferin based reporter assay relative to untreated control. The class given is functional.

In data set [20] the target is T1, 1-deoxy-D-xylulose 5-phosphate reductoisomerase, apicoplastic (Plasmodium falciparum (isolate 3D7)). Put plainly: Inhibition of DXR in Plasmodium falciparum 3D7 assessed as reduction in MEP levels at 5 times growth inhibitory IC50 incubated for 10 hrs by LC-MS/MS method.
Data set [21] has as its system Plasmodium berghei. Put plainly: Antimalarial activity against luciferase-expressing Plasmodium berghei ANKA infected in Swiss Webster mouse assessed as reduction in parasitemia by measuring reduction in luciferin signal intensity at 50 mg/kg, ip administered daily for 5 days starting from 2 days post infection by luciferase-luciferin based reporter assay relative to untreated control. Type of data set: functional, organism-based.

For data set [22], the target named is T1, 1-deoxy-D-xylulose 5-phosphate reductoisomerase, apicoplastic (Plasmodium falciparum (isolate 3D7)). Nature of the data set: Inhibition of DXR in Plasmodium falciparum 3D7 assessed as reduction in MEcPP levels at 5 times growth inhibitory IC50 incubated for 10 hrs by LC-MS/MS method.

Consider `CC(=O)N(O)C/C=C/P(=O)(OCOC(=O)C(C)(C)C)OCOC(=O)C(C)(C)C`, for which the negative logarithm of the IC50 (pIC50) in the data set on Plasmodium falciparum [1] is 7.74.

On to `O=CN(O)C/C=C/P(=O)([O-])O.[Na+]`, for which, in [2], the inhibition was more than 75%. Moreover, the “growth inhibition (GI)” value in the data set with Plasmodium falciparum [3] was “Active”. Also, the “growth inhibition (GI)” value with Plasmodium falciparum [4] is “inactive”. Further, the pIC50 was 7.72 with Plasmodium falciparum [1] and less than 4.30 in the data set with HepG2. Moreover, the t1/2 is more than 2 h in data set [5] and more than 1 h in data set [8]. Also, the “Ratio IC50” value with Plasmodium falciparum [6] was 3.4. In addition, the selectivity ratio in [7] was 2630.

Consider `CC(=O)N(C/C=C/P(=O)(OCOC(=O)C(C)(C)C)OCOC(=O)C(C)(C)C)OCc1ccc(-c2ccccc2)cc1`, for which the pIC50 in the data set with Plasmodium falciparum [1] is 4.36.

For the molecule `CCN(CC)CCCC(C)Nc1ccnc2cc(Cl)ccc12` (configuration not stated), in the data set on Plasmodium berghei [9], the result was Active.

For the molecule `O=CN(O)CCCP(=O)(O)O` [FOSMIDOMYCIN SODIUM], the inhibition in [2] is more than 75%. The pIC50 in the data set with Plasmodium falciparum [1] was 5.96; with Plasmodium falciparum [10], 6.46 to 7.05.

In the data set with Plasmodium falciparum [1], `CC(=O)N(C/C=C/P(=O)(OCOC(=O)C(C)(C)C)OCOC(=O)C(C)(C)C)OCc1ccc(C(C)C)cc1` had a pIC50 of 4.26.

As for `CC(=O)N(O)C/C=C/P(=O)(O)O`, in data set [2], the inhibition was more than 75%. In addition, the pIC50 (in data set [11]; in the data set on Plasmodium falciparum [1]) was 6.69 each time.

As to `COC(=O)N(O)C/C=C/P(=O)(O)O`, in data set [2], the inhibition was more than 75%. In the data set with Plasmodium falciparum [1], this molecule had a pIC50 of 4.54.

`O=C(N(O)C/C=C/P(=O)(O)O)C(F)(F)F`: the inhibition in data set [2] was more than 75%. Further, the pIC50 with Plasmodium falciparum [1] was 3.95. The Activity in data set [12] was determined as 37%.

As to `CC(=O)N(C/C=C/P(=O)(OCOC(=O)C(C)(C)C)OCOC(=O)C(C)(C)C)OCc1ccc2ccccc2c1`, the pIC50 in the data set on Plasmodium falciparum [1] was 4.30.

In the case of `CC(=O)N(C/C=C/P(=O)(O)O)OCc1ccc(-c2ccccc2)cc1`, the inhibition in data set [2] is more than 75%. The pIC50 in the data set with Plasmodium falciparum [1] was 5.64.

Consider `CC(=O)N(C/C=C/P(=O)(O)O)OC(C)c1ccccc1` (configuration not stated), for which the inhibition in data set [2] is more than 75%. For the same molecule, the pIC50 with Plasmodium falciparum [1] is 5.92.

Molecule `COC(=O)N(O)C/C=C/P(=O)(OCOC(=O)C(C)(C)C)OCOC(=O)C(C)(C)C` had a pIC50 with Plasmodium falciparum [1] of 4.63.

On to `CC(=O)N(C/C=C/P(=O)(O)O)OCc1ccc2ccccc2c1`, for which, in data set [2], the inhibition was more than 75%. The pIC50 with Plasmodium falciparum [1] is 4.58. Also, in [12], the Activity amounted to 25%.

`CC(=O)N(O)CCCP(=O)(O)O`: in data set [2], the inhibition was more than 75%. Moreover, the pIC50 was 7.64 in data set [11], 6.29 in the data set on Plasmodium falciparum [1], 7.62 in data set [13] and 6.46 to 7.05 in the data set with Plasmodium falciparum [10].

In turn, `CC(=O)N(CCCP(=O)(OCOC(=O)C(C)(C)C)OCOC(=O)C(C)(C)C)OCc1ccc2ccccc2c1` showed a pIC50 in the data set on Plasmodium falciparum [10] of 4.48.

Turning to `C[C@@H]1CC[C@H]2[C@@H](C)C(=O)O[C@@H]3O[C@@]4(C)CC[C@@H]1[C@]32OO4` [ARTEMISININ], the pIC50 in the data set with Plasmodium falciparum [1] was 7.98.

For `CC(=O)N(C/C=C/P(=O)(O)O)OCc1ccc(C(C)C)cc1`, the inhibition in data set [2] was more than 75%. Moreover, the negative-log IC50 (pIC50) in the data set on Plasmodium falciparum [1] was 5.96. Besides, the “growth inhibition (GI)” value in the data set on Plasmodium falciparum [14] was “inactive”.

`CC(C)(C)C(=O)OCOP(=O)(/C=C/CN(O)C=O)OCOC(=O)C(C)(C)C`: the inhibition result in data set [15], in data set [20] and in data set [22] was “Active” throughout. Besides, the Activity result in the data set on Mus musculus [16], in the data set with Plasmodium falciparum [17] and with Mus musculus [18] was “Non-Toxic” throughout. For the same molecule, the “growth inhibition (GI)” value in the data set with Plasmodium falciparum [3] was “Active”. In addition, the “growth inhibition (GI)” value with Plasmodium falciparum [4] is “inactive”. Also, the negative-log IC50 (pIC50) was 7.89 with Plasmodium falciparum [1] and less than 4.30 with HepG2. Further, the t1/2 in [5] was less than 0.083 h. Also, the “log(activity)” value in the data set with Plasmodium berghei [19] amounted to 3. Besides, in the data set on Plasmodium berghei [21], the result was Active.

Molecule `CC(C)(C)C(=O)OCOP(=O)(/C=C/CN(O)C(=O)C(F)(F)F)OCOC(=O)C(C)(C)C` gave a pIC50 in the data set with Plasmodium falciparum [1] of 4.84.
